Results as given in ChEMBL document CHEMBL1125461, “Analogues of platelet activating factor. 6. Mono- and bis-aryl phosphate antagonists of platelet activating factor” (J Med Chem, 1992).
Each block holds one compound with its values, some of them ahead of it.

Tests used:
Format in all cases: functional
Oryctolagus cuniculus [1] = test: Compound was tested for protecting PAF-induced lethality in rabbit at a dose of 3 mg/kg (Out of 2)
Mus musculus [2] = test: Compound was tested for protecting PAF-induced lethality in mouse at a dose of 1 mg/kg (Out of 12)
Procedure, shortened: (§1)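 Female Swiss-Webster mice (20–25 g) were dosed ip with compound in saline at 10 mL/kg, and controls got saline alone. Thirty minutes later, racemic C16-PAF in saline was given as an iv tail-vein bolus at 10 mL/kg (75–150 µg/kg PAF). Survival was checked at 1.5 h and was recorded as dead/total.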

Mus musculus [3] = test: Compound was tested for protecting PAF-induced lethality in mouse at a dose of 10 mg/kg (Out of 13); procedure, shortened: as §1
Oryctolagus cuniculus [4] = test: Compound was tested for protecting PAF-induced lethality in rabbit at a dose of 2.5 mg/kg (Out of 2)
Procedure, shortened: (§2)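 Rabbits got compound iv 15 min before an iv challenge of L-C16-PAF at 150 µg/kg, made from a methanol stock diluted in saline. Controls were saline-treated. Survival was checked at 1 h and was recorded as dead/total.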

Mus musculus [5] = test: Compound was tested for protecting PAF-induced lethality in mouse at a dose of 0.5 mg/kg (Out of 220); procedure, shortened: as §1
Oryctolagus cuniculus [6] = test: Compound was tested for protecting PAF-induced lethality in rabbit at a dose of 5 mg/kg (Out of 3); procedure, shortened: as §2
Mus musculus [7] = test: Compound was tested for protecting PAF-induced lethality in mouse at a dose of 1 mg/kg (Out of 88); procedure, shortened: as §1
Mus musculus [8] = test: Compound was tested for protecting PAF-induced lethality in mouse at a dose of 1 mg/kg (Out of 74); procedure, shortened: as §1
Oryctolagus cuniculus [9] = test: Compound was tested for protecting PAF-induced lethality in rabbit at a dose of 10 mg/kg (Out of 5); procedure, shortened: as §2
Oryctolagus cuniculus [10] = test: Compound was tested for protecting PAF-induced lethality in rabbit at a dose of 1 mg/kg (Out of 3); procedure, shortened: as §2
Mus musculus [11] = test: Compound was tested for protecting PAF-induced lethality in mouse at a dose of 1.25 mg/kg (Out of 10); procedure, shortened: as §1
Mus musculus [12] = test: Compound was tested for protecting PAF-induced lethality in mouse at a dose of 0.5 mg/kg (Out of 23); procedure, shortened: as §1
Mus musculus [13] = test: Compound was tested for protecting PAF-induced lethality in mouse at a dose of 2.5 mg/kg (Out of 16); procedure, shortened: as §1
Oryctolagus cuniculus [14] = test: Compound was tested for protecting PAF-induced lethality in rabbit at a dose of 1 mg/kg (Out of 2); procedure, shortened: as §2
Mus musculus [15] = test: Compound was tested for protecting PAF-induced lethality in mouse at a dose of 0.5 mg/kg (Out of 49); procedure, shortened: as §1
Mus musculus [16] = test: Compound was tested for protecting PAF-induced lethality in mouse at a dose of 10 mg/kg (Out of 12); procedure, shortened: as §1
Oryctolagus cuniculus [17] = test: Compound was tested for protecting PAF-induced lethality in rabbit at a dose of 10 mg/kg (Out of 2); procedure, shortened: as §2
Mus musculus [18] = test: Compound was tested for protecting PAF-induced lethality in mouse at a dose of 0.5 mg/kg (Out of 10); procedure, shortened: as §1
Mus musculus [19] = test: Compound was tested for protecting PAF-induced lethality in mouse at a dose of 0.5 mg/kg (Out of 9); procedure, shortened: as §1
Mus musculus [20] = test: Compound was tested for protecting PAF-induced lethality in mouse at a dose of 0.5 mg/kg (Out of 41); procedure, shortened: as §1
Oryctolagus cuniculus [21] = species: Oryctolagus cuniculus; test: Compound was tested for its ability to inhibit PAF induced platelet aggregation in rabbit at a dose of 50 uM
Oryctolagus cuniculus [22] = species: Oryctolagus cuniculus; test: Compound was tested for its ability to inhibit PAF induced platelet aggregation in rabbit at a dose of 10 uM
Mus musculus [23] = test: Compound was tested for protecting PAF-induced lethality in mouse at a dose of 0.5 mg/kg (Out of 11); procedure, shortened: as §1
Mus musculus [24] = test: Compound was tested for protecting PAF-induced lethality in mouse at a dose of 2.5 mg/kg (Out of 10); procedure, shortened: as §1
Oryctolagus cuniculus [25] = species: Oryctolagus cuniculus; test: Compound was tested for its ability to inhibit PAF induced platelet aggregation in rabbit (No inhibition observed at a compound concentration up to 10 uM)
Mus musculus [26] = test: Compound was tested for protecting PAF-induced lethality in mouse at a dose of 1 mg/kg (Out of 10); procedure, shortened: as §1
Mus musculus [27] = test: Compound was tested for protecting PAF-induced lethality in mouse at a dose of 10 mg/kg (Out of 10); procedure, shortened: as §1
Oryctolagus cuniculus [28] = test: Compound was tested for protecting PAF-induced lethality in rabbit at a dose of 2.5 mg/kg (Out of 4); procedure, shortened: as §2
Mus musculus [29] = test: Compound was tested for protecting PAF-induced lethality in mouse at a dose of 0.5 mg/kg (Out of 830); procedure, shortened: as §1
Oryctolagus cuniculus [30] = test: Compound was tested for protecting PAF-induced lethality in rabbit at a dose of 1 mg/kg (Out of 11); procedure, shortened: as §2
Oryctolagus cuniculus [31] = test: Compound was tested for protecting PAF-induced lethality in rabbit at a dose of 5 mg/kg (Out of 5); procedure, shortened: as §2
Mus musculus [32] = test: Compound was tested for protecting PAF-induced lethality in mouse at a dose of 0.5 mg/kg (Out of 38); procedure, shortened: as §1

Compound: CCCCCCCCCCCCOc1cccc(OCC(COP(=O)([O-])Oc2cccc(C[n+]3csc(C)c3)c2)OC)c1 (stereo not drawn)
Lethality (Oryctolagus cuniculus [1]): 1 dead/total

Compound: CCCCCCCCCCCCCCOc1cccc(OP(=O)([O-])Oc2cccc(C[n+]3c(C)sc(C)c3C)c2)c1OC
Lethality (Mus musculus [2]): 9 dead/total | Lethality (Mus musculus [3]): 6 dead/total

Compound: CCCCCCCCCCCCOc1cc(C(C)(C)C)c(OP(=O)([O-])Oc2cccc(C[n+]3csc(C)c3)c2)cc1C(C)(C)C
Lethality (Oryctolagus cuniculus [4]): 0 dead/total

Compound: CCCCCCCCCCCCCCOc1cccc(OP(=O)([O-])Oc2cccc(C[n+]3csc(C)c3)c2)c1OC
Lethality (Mus musculus [5]): 80 dead/total | Lethality (Oryctolagus cuniculus [6]): 1 dead/total | Lethality (Mus musculus [7]): 24 dead/total | Lethality (Mus musculus [8]): 40 dead/total | Lethality (Oryctolagus cuniculus [9]): 0 dead/total | Lethality (Oryctolagus cuniculus [10]): 2 dead/total

Compound: CCCCCCCCCCCCCCCCOCC(COP(=O)([O-])Oc1cccc(C[n+]2ccsc2)c1)OC (stereo not drawn)
Lethality (Mus musculus [11]): 2 dead/total | Lethality (Oryctolagus cuniculus [4]): 1 dead/total

Compound: CCCCCCCCCCCCCCCCOCC(COP(=O)([O-])Oc1cccc(C[n+]2csc(C)c2)c1)OC (stereo not drawn)
Lethality (Mus musculus [11]): 4 dead/total | Lethality (Oryctolagus cuniculus [4]): 1 dead/total

Compound: CCCCCCCCCCCCCCOc1ccc(OP(=O)([O-])Oc2cccc(C[n+]3csc(C)c3)c2)c(C(C)=O)c1
Lethality (Mus musculus [12]): 6 dead/total

Compound: CCCCCCCCCCCCOc1cccc(OCC(COP(=O)([O-])Oc2cccc(C[n+]3csc(C)c3)c2)OCC)c1C (stereo not drawn)
Lethality (Mus musculus [13]): 0 dead/total | Lethality (Oryctolagus cuniculus [14]): 1 dead/total | Lethality (Mus musculus [15]): 23 dead/total | Lethality (Mus musculus [16]): 6 dead/total | Lethality (Oryctolagus cuniculus [17]): 0 dead/total | Lethality (Oryctolagus cuniculus [4]): 1 dead/total

Compound: CCCCCCCCCCCCCCc1cccc(OCC(COP(=O)([O-])Oc2cccc(C[n+]3ccsc3)c2)OC)c1 (stereo not drawn)
Lethality (Mus musculus [18]): 0 dead/total | Lethality (Oryctolagus cuniculus [4]): 1 dead/total

Compound: CCCCCCCCCCCCCCOc1cccc(OP(=O)([O-])Oc2cccc(C[n+]3ccsc3)c2)c1OC
Lethality (Mus musculus [19]): 4 dead/total

Compound: CCCCCCCCCCCCCCCCOCC(COP(=O)([O-])Oc1ccccc1C[n+]1ccsc1)OC (stereo not drawn)
Lethality (Oryctolagus cuniculus [4]): 1 dead/total

Compound: CCCCCCCCCCCCCCOc1ccc(OP(=O)([O-])Oc2cccc(C[n+]3csc(C)c3)c2)c(OC)c1
Lethality (Mus musculus [20]): 16 dead/total

Compound: CCCCCCCCCCCCCCOc1cccc(OP(=O)([O-])Oc2cccc(C[N+]3=CN=CC3)c2)c1OC
Inhibition (Oryctolagus cuniculus [21]): 12%

Compound: CCCCCCCCCCCCCCCCOCC(COP(=O)(O)Oc1cccc(C/N=C(\S)Nc2ccccc2)c1)OC (stereo not drawn)
Inhibition (Oryctolagus cuniculus [22]): 22%

Compound: CCCCCCCCCCCCOc1cccc(OCC(COP(=O)([O-])Oc2cccc(C[n+]3ccsc3)c2)OC)c1C (stereo not drawn)
Lethality (Mus musculus [23]): 1 dead/total

Compound: CCCCCCCCCCCCCCCCCCNC(=O)OCC(COP(=O)([O-])Oc1ccccc1C[n+]1ccsc1)OC (stereo not drawn)
Lethality (Mus musculus [24]): 0 dead/total

IC50 (Oryctolagus cuniculus [25]): Not Active
Compound: CCCCCCCCCCCCCCOc1cccc(OP(=O)([O-])Oc2cccc(CC[n+]3csc(C)c3)c2)c1OC

Compound: CCCCCCCCCCCCCCOc1ccc(C(=O)c2ccccc2)c(OP(=O)([O-])Oc2cccc(C[n+]3csc(C)c3)c2)c1
Lethality (Mus musculus [26]): 3 dead/total | Lethality (Mus musculus [27]): 0 dead/total

Compound: CCCCCCCCCCCCCCOc1cccc(OP(=O)([O-])Oc2cccc(C[n+]3csc(C)c3)c2)c1C(=O)OC
Lethality (Oryctolagus cuniculus [28]): 0 dead/total | Lethality (Mus musculus [26]): 3 dead/total | Lethality (Mus musculus [29]): 165 dead/total | Lethality (Oryctolagus cuniculus [30]): 6 dead/total | Lethality (Oryctolagus cuniculus [31]): 0 dead/total

Compound: CCCCCCCCCCCCOc1cc(OP(=O)([O-])Oc2cccc(C[n+]3ccsc3)c2)c(C(C)(C)C)cc1C(C)(C)C
Inhibition (Oryctolagus cuniculus [21]): 15% | Lethality (Oryctolagus cuniculus [4]): 2 dead/total

Compound: CCCCCCCCCCCCCCOc1cccc(OP(=O)([O-])Oc2cccc(C[n+]3csc(C)c3)c2)c1C(C)=O
Lethality (Mus musculus [32]): 18 dead/total

Compound: CCCCCCCCCCCCCCOc1cccc(OP(=O)([O-])Oc2cccc(C[n+]3ccsc3)c2)c1C(=O)OC
Lethality (Mus musculus [23]): 11 dead/total | Lethality (Mus musculus [26]): 5 dead/total
